Most compounds without a hit are left out; they make up all but 3.7% or so of the library.
TAAR1 ag = human TAAR1 agonists, primary screen, Fluo-8 calcium fluorescence, CHO RD-HGA16 cells; vehicle wells 0%, saturating PEA agonist 100%; Trace amine-associated receptor 1 (Homo sapiens), Q96RJ0; 0.99% of 360,000 active; activation, % at 3 µM;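 active = activation above the mean activation of all test compounds in the run plus 3 SD, cut at about 38% in these data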
Target sequence (Q96RJ0 whole entry, looked up): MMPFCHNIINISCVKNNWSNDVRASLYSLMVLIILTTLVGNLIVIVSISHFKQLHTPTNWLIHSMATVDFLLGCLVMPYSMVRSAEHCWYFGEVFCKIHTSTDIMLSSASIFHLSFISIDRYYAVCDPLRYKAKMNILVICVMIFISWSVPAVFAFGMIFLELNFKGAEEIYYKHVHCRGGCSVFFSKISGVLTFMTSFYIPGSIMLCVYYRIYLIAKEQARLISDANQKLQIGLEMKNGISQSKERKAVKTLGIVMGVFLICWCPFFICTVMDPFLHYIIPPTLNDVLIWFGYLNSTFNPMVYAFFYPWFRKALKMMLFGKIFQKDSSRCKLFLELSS
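Assay system: CHO-derived RD-HGA16 cells with stable Gα16 and human TAAR1; timing: 17-24 h seeding, 75 min 37 °C dye, 30 min RT; read-out: % activation from peak over basal fluorescence ratio, DMSO-to-PEA scaled; measured by: kinetic Fluo-8 calcium fluorescence; benchmarks: low control DMSO, high control PEA (EC100); doses: 3 µM single concentration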
NS3 helicase inh = inhibitors of HCV NS3 helicase, primary screen, biochemical, Cy5 molecular beacon fluorescence | NS3 helicase DNA unwinding | inhibition, % at 10.9 µM | 0.56% of 290,000 active | AID 1800, 2009;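 active = inhibition above the mean of all tested compounds plus 3 SD, set per campaign, cut at about 35% in these data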;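 note: 0% = DMSO wells and 100% = thioflavine S control wells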
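Control set: DMSO versus 110 µM thioflavine S; Material: NS3 helicase fragment of HCV; Measured by: Cy5 fluorescence at 0 and 60 min, beacon hairpin quenching; Read-out basis: percent inhibition from t60/t0 fluorescence ratio; Times: reaction time 60 min, 25 °C; Repeats: single replicate; Compound dosing: single dose, 10.9 µM nominal final, DMSO 0.8% final.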
TAAR1 antag = human TAAR1 antagonists, primary screen, Fluo-8 calcium fluorescence, CHO RD-HGA16 cells; 1.5% of 360,000 active; inhibition, % at 3 µM; antagonist; AID 624466, 2012; Trace amine-associated receptor 1 (Homo sapiens), Q96RJ0;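 active = inhibition above a per-plate cutoff, the mean inhibition of test compounds on that plate plus 3 SD, cut at about 49% in these data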;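 note: 0% = DMSO plus EC80 beta-PEA response and 100% = DMSO alone without agonist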
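Test system: hTAAR1-expressing CHO RD-HGA16 cells, Gα16-coupled; Probe or stimulus: EC80 β-phenethylamine stimulus; Compound dosing: single nominal final test compound concentration of 3 µM; Timing: 140 s kinetic read after compound, 140 s after agonist; Signal: Fluo-8 calcium-sensitive fluorescence; Measure: % inhibition of agonist calcium response; Controls: DMSO and EC80 PEA controls.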
core dimer inh = inhibitors of HCV core protein dimerization, primary screen, biochemical, TR-FRET, high-throughput | TR-FRET GST/Flag-core106 dimerization, 1536-well | AID 1899, 2009 | 0.33% of 300,000 active | inhibition, % at 5 µM;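 active = inhibition above the mean of all tested compounds plus 3 SD, set per screening campaign, cut at about 45% in these data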
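Material: Tagged HCV core106 pair (GST and Flag) | Amount: GST-core106 13.5 nM, Flag-core106 17 nM | Medium: KF-containing HEPES buffer, pH 7.45, DTT, CHAPS, BSA | Reagent: Eu donor and XL665 acceptor anti-tag antibodies | Schedule: 4 h at 22.5 °C | Technique: Time-resolved FRET, ex 340 nm, em 617 and 671 nm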
rCAG binder = binders of r(CAG) RNA repeats, primary screen, biochemical, fluorescence; 1.3% of 370,000 active; r(CAG) RNA repeat, TO-PRO-1 dye displacement fluorescence; inhibition, % at 3 µM;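 active = inhibition above the plate cutoff, the mean of all test compounds on that plate plus 3 SD, cut at about 35% in these data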;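 note: 0% = DMSO alone and 100% = 100 µM mitoxantrone as full dye displacement; higher means more dye released from RNA so lower well fluorescence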
TAAR1 nonsel count = nonselective antagonists in TAAR1 counter-screen cells, counter-screen for hTAAR1 antagonist project, cell-based, fluorescence, calcium; shares compounds with TAAR1 antag; counterscreen cell line, antagonist mode; inhibition, % at 3 µM; 77% of 2,400 active; AID 651780, 2012; in the data active = inhibition above about 22%;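 note: CHO-Ga16 host cells stimulated with ATP at an EC80 level; 0% = agonist EC80 plus vehicle and 100% = vehicle without agonist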
TAAR1 ant conf = human TAAR1 antagonists, retest of hits, confirmation, cell-based, fluorescence. TAAR1-expressing cells, fluorescence antagonist read-out. shares compounds with TAAR1 antag. inhibition, % at 3 µM. 40% of 2,400 active; in the data active = inhibition above about 49%;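 note: CHO-Ga16 host cells challenged with agonist PEA near its EC80; 0% = agonist at EC80 plus vehicle and 100% = vehicle with no agonist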
Ga16 nonsel ag = calcium activation in Ga16-expressing cells, counter-screen for TAAR1 antagonist project, cell-based, fluorescence | shares compounds with TAAR1 antag | agonist counterscreen | activation, % at 3 µM | 18% of 2,400 active; in the data active = activation above about 12%;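 note: 0% = vehicle wells and 100% = saturating stimulus response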
TAAR1 ag count = TAAR1 activation by candidate antagonists – cell-based, fluorescence, counter-screen for TAAR1 antagonist project. activation, % at 3 µM. shares compounds with TAAR1 antag. 2% of 2,400 active. hTAAR1 cell line, agonist mode; in the data active = activation above about 37%;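 note: CHO cells stably expressing TAAR1 with calcium dye readout; 0% = DMSO vehicle and 100% = full agonist response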
* marks the source's active call; other numbers are inactive results.

Results for Cc1cc(C)cc(N(CC(=O)NC2CCC(C)CC2)S(=O)(=O)c2ccc(Br)s2)c1 (stereo not drawn) ?
rCAG binder: 1

What do the screens show for `COc1ccc(S(=O)(=O)N2CCOCC2)cc1NC(=O)C1COc2ccccc2O1` (stereo not drawn)?
TAAR1 ag: 11; TAAR1 antag: 59*; core dimer inh: 1; rCAG binder: 1; TAAR1 nonsel count: 26*; TAAR1 ant conf: 38; Ga16 nonsel ag: 6; TAAR1 ag count: 4

What do the screens show for `Cc1cc2cc(CCNC(=O)C(=O)c3c[nH]c4ccccc34)c(=O)[nH]c2cc1C`?
TAAR1 ag: 19; NS3 helicase inh: -19; TAAR1 antag: 65*; core dimer inh: -3; rCAG binder: 3; TAAR1 nonsel count: 30*; TAAR1 ant conf: 45; Ga16 nonsel ag: 9; TAAR1 ag count: 7

How did Cc1ccc(C2CCC3(CCC(=O)N3CCOC(=O)Nc3ccc(Br)cc3)CC2)cc1 (stereo not drawn) do in these assays?
rCAG binder: 6

Results for COc1ccc(C2CC(=O)C(c3ccccc3C)=CN2Cc2ccccc2)cc1 (stereo not drawn) ?
TAAR1 ag: 7; TAAR1 antag: 56*; rCAG binder: 2; TAAR1 nonsel count: 21; TAAR1 ant conf: 36; Ga16 nonsel ag: 4; TAAR1 ag count: 3

Results for CCC(=O)N(C)C[C@@H]1[C@H](c2ccc(C3=CCCCC3)cc2)[C@H](CO)N1C(=O)CC ?
rCAG binder: 1

What do the screens show for `CCC(=O)N1N=C(c2c(-c3ccccc3)c3cc(Cl)ccc3[nH]c2=O)CC1c1ccco1` (stereo not drawn)?
TAAR1 ag: 0; NS3 helicase inh: 3; TAAR1 antag: -21; core dimer inh: 17; rCAG binder: -2

How did Cc1ccc(-c2c(NC(=O)C3CC3)nc3ncccn23)cc1 do in these assays?
rCAG binder: 1

Results for CC(=O)Nc1ccc(S(=O)(=O)NCC(=O)OCC(=O)NCc2ccco2)cc1 ?
TAAR1 ag: -2; TAAR1 antag: 100*; core dimer inh: -1; rCAG binder: 8; TAAR1 nonsel count: 2; TAAR1 ant conf: 2; Ga16 nonsel ag: 1; TAAR1 ag count: 2

What do the screens show for `CCOC(=O)CN(C(=O)COc1nc(-c2ccccc2)cc(C)c1C#N)c1cccc(OC)c1`?
TAAR1 ag: 10; NS3 helicase inh: -5; TAAR1 antag: 55*; core dimer inh: 6; rCAG binder: 0; TAAR1 nonsel count: 25*; TAAR1 ant conf: 46; Ga16 nonsel ag: 6; TAAR1 ag count: 8

What do the screens show for `COc1ccccc1CCn1cnc(-c2ccccc2)c1CC(C)C`?
TAAR1 ag: 7; TAAR1 antag: 56*; rCAG binder: -2; TAAR1 nonsel count: 41*; TAAR1 ant conf: 49*; Ga16 nonsel ag: 12*; TAAR1 ag count: 26

What do the screens show for `C=CCOC(=O)C1=C[C@H](c2cn(C(C)=O)c3ccccc23)C[C@H](OCc2ccc(CO)cc2)O1`?
TAAR1 ag: 24; NS3 helicase inh: -11; TAAR1 antag: 75*; core dimer inh: 10; rCAG binder: 3; TAAR1 nonsel count: 38*; TAAR1 ant conf: 52*; Ga16 nonsel ag: 11; TAAR1 ag count: 17

Results for CC(C)[C@H](NC(=O)Cc1ccccc1)C(=O)OCc1cc(=O)n2c(n1)sc1ccccc12 ?
TAAR1 ag: 10; NS3 helicase inh: 11; TAAR1 antag: -10; core dimer inh: 46; rCAG binder: 17

What do the screens show for `Cc1cccc(C(=O)Nc2nc3ncccn3c2-c2ccc(C(F)(F)F)cc2)c1`?
rCAG binder: 4

What do the screens show for `CCN1C(c2ccccc2)C(C)C(=O)C(C)C1c1ccccc1` (stereo not drawn)?
TAAR1 ag: 0; NS3 helicase inh: -1; TAAR1 antag: 52*; core dimer inh: 2; rCAG binder: 0; TAAR1 nonsel count: 13; TAAR1 ant conf: -6; Ga16 nonsel ag: -1; TAAR1 ag count: -5

Results for CCN1C(=O)c2cccc3c(S(=O)(=O)N(C(=O)c4ccncc4)c4ccc(OC)cc4)ccc1c23 ?
TAAR1 ag: 13; NS3 helicase inh: -26; TAAR1 antag: 66*; core dimer inh: -6; rCAG binder: 8; TAAR1 nonsel count: 31*; TAAR1 ant conf: 43; Ga16 nonsel ag: 6; TAAR1 ag count: 4

How did O=C(C1CCCN(c2ncnc3c2nc2n3CCCCC2)C1)N1CCN(c2ccc(F)cc2)CC1 (stereo not drawn) do in these assays?
TAAR1 ag: 29; NS3 helicase inh: -4; TAAR1 antag: 39; core dimer inh: 3; rCAG binder: -6

How did CCn1c(=O)c(C(=O)Nc2ccccc2)c(O)c2ccccc21 do in these assays?
TAAR1 ag: 3; NS3 helicase inh: 5; TAAR1 antag: -8; core dimer inh: -3; rCAG binder: 1

How did O=C(COc1ccccc1)Nc1cccc(-c2nnc(-c3ccccc3)o2)c1 do in these assays?
TAAR1 ag: 13; TAAR1 antag: 67*; core dimer inh: 11; rCAG binder: 0; TAAR1 nonsel count: 38*; TAAR1 ant conf: 51*; Ga16 nonsel ag: 8; TAAR1 ag count: 4

How did C=CC[C@@H](CC(=O)N(CCO)Cc1ccccc1)C(=O)NC[C@H](OC(=O)[C@@H](CC=C)Cc1ccc(F)cc1)c1ccccc1 do in these assays?
TAAR1 ag: 20; TAAR1 antag: 89*; rCAG binder: -2; TAAR1 nonsel count: 36*; TAAR1 ant conf: 63*; Ga16 nonsel ag: 9; TAAR1 ag count: 10
